According to ChEMBL document CHEMBL1221229, “Phloroglucinol glycosides from the fresh fruits of Eucalyptus maideni” (J Nat Prod, 2010):
Calls of active or inactive are those of the source. The calls are words filed in the database; no cut-off is given here.

How the values were obtained:
Human alphaherpesvirus 1 = assay: Antiviral activity against HSV1 infected african green monkey Vero cells assessed as reduction of plaque formation after 3 days by using crystal violet stain; type: functional, organism-based
How it was run: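 Vero cells in 24-well plates, grown 24 h, then infected with 30 PFU HSV-1 alongside serial sample dilutions in DMEM with 2% FBS (pH 7.2, NaHCO3/Hepes). The wells were overlaid with 1% methylcellulose medium and incubated 3 days. Monolayers were formalin-fixed and crystal violet-stained, and plaques counted by microscope. The 100% plaque-reducing concentration was read from graphic plots. Aciclovir was the positive control.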

[1] = Cytotoxicity against african green monkey Vero cells after 3 days by MTT assay; type: cell-based; conditions: chlorocebus sabaeus, read-out: MNCC
How it was run: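 Confluent Vero monolayers in 96-well plates were exposed in triplicate to serial sample dilutions in DMEM with 2% FBS (pH 7.2) for 3 days. MTT (5 mg/mL in PBS) was added for 4 h, and formazan was dissolved in DMSO with OD read at 540/630 nm. The value is the maximal concentration without cytotoxic effect relative to medium control.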

O=c1cc(-c2cc(O)c(O)c(O[C@@H]3O[C@H](CO)[C@@H](O)[C@H](O)[C@H]3O)c2)oc2cc(O)cc(O)c12
inhibition (Human alphaherpesvirus 1): inactive
MNTC at 72 h [1]: 430 µM

O=c1cc(-c2ccc(O)c(O[C@@H]3O[C@H](CO)[C@@H](O)[C@H](O)[C@H]3O)c2)oc2cc(O)cc(O)c12
inhibition (Human alphaherpesvirus 1): inactive
MNTC at 72 h [1]: 450 µM

COc1c(O)cc2c(=O)oc3c(O[C@@H]4O[C@@H](C)[C@H](O)[C@@H](O)[C@H]4O)c(O)cc4c(=O)oc1c2c34
inhibition (Human alphaherpesvirus 1): inactive
MNTC at 72 h [1]: 430 µM

O=C[C@H](O)[C@@H](O)[C@H](O)[C@H](O)COC(=O)c1cc(O)c(O)c(O)c1
inhibition (Human alphaherpesvirus 1): inactive
MNTC at 72 h [1]: 9 µM

O=c1c(O[C@@H]2O[C@H](CO)[C@@H](O)[C@H](O)[C@H]2O[C@@H]2OC[C@@H](O)[C@H](O)[C@H]2O)c(-c2ccc(O)c(O)c2)oc2cc(O)cc(O)c12
inhibition (Human alphaherpesvirus 1): inactive
MNTC at 72 h [1]: 370 µM

CC(C)(O)[C@H]1CC=C(C(=O)OC[C@H]2O[C@@H](OC(=O)[C@H]3CC[C@H](C(C)(C)O)CC3)[C@H](O)[C@@H](O)[C@@H]2O)CC1
inhibition (Human alphaherpesvirus 1): inactive

CC(C)(O)[C@H]1CC=C(C(=O)OC[C@H]2O[C@@H](Oc3c(O)cc(C(=O)O)cc3O)[C@H](O)[C@@H](O)[C@@H]2O)CC1
inhibition (Human alphaherpesvirus 1): inactive

CC(C)(O)[C@H]1CC=C(C(=O)OC[C@H]2O[C@@H](Oc3cc(C(=O)O)cc(O)c3O)[C@H](O)[C@@H](O)[C@@H]2O)CC1
inhibition (Human alphaherpesvirus 1): inactive

COc1cc([C@@H]2c3cc(O)c(OC)cc3C[C@H](CO)[C@H]2CO[C@@H]2O[C@H](CO)[C@@H](O)[C@H](O)[C@H]2O)ccc1O
inhibition (Human alphaherpesvirus 1): inactive

CC(C)(O)C1CC=C(C(=O)O)CC1 (racemic)
inhibition (Human alphaherpesvirus 1): inactive
MNTC at 72 h [1]: > 1090 µM

O=C(O)c1cc(O)c(O)c(O)c1 [GALLIC ACID]
inhibition (Human alphaherpesvirus 1): inactive
MNTC at 72 h [1]: 590 µM

O=c1c(O[C@@H]2O[C@H](CO)[C@@H](O)[C@H](O)[C@H]2O)c(-c2ccc(O)c(O)c2)oc2cc(O)cc(O)c12 [ISOQUERCETIN]
inhibition (Human alphaherpesvirus 1): inactive
MNTC at 72 h [1]: 430 µM

O=c1cc(-c2ccc(O)c(O)c2)oc2cc(O)cc(O)c12 [LUTEOLIN]
inhibition (Human alphaherpesvirus 1): inactive
MNTC at 72 h [1]: 700 µM

O=c1c(O)c(-c2cc(O)c(O)c(O)c2)oc2cc(O)cc(O)c12 [MYRICETIN]
TIC (Human alphaherpesvirus 1): 0.31 mM
MNTC at 72 h [1]: 310 µM

O=c1c(O)c(-c2ccc(O)c(O)c2)oc2cc(O)cc(O)c12 [QUERCETIN]
TIC (Human alphaherpesvirus 1): 0.33 mM
MNTC at 72 h [1]: < 20 µM

O=c1cc(-c2cc(O)c(O)c(O)c2)oc2cc(O)cc(O)c12 [TRICETIN]
inhibition (Human alphaherpesvirus 1): inactive
MNTC at 72 h [1]: 40 µM
